Measured values as given in ChEMBL document CHEMBL1777700, “Inhibition of multi-drug resistant HIV-1 reverse transcriptase by nucleoside β-triphosphates” (Bioorg Med Chem Lett, 2011).
Active and inactive are the calls of the source. The rule behind the calls is not given here.

Experiments:
[1] = target: Human immunodeficiency virus type 1 reverse transcriptase (Human immunodeficiency virus 1) (UniProt Q72547); experiment: Inhibition of wild type HIV1 recombinant reverse transcriptase p66/p51 heterodimer […] after 10 mins by gel-based radiolabeled primer extension assay
[2] = target: Human immunodeficiency virus type 1 reverse transcriptase (Human immunodeficiency virus 1) (UniProt Q72547); experiment: Inhibition of NNRTI-resistant HIV1 recombinant reverse transcriptase p66/p51 heterodimer up to 1 mM after 10 mins by gel-based radiolabeled primer extension assay
Method in brief: (§1)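 Purified p66/p51 HIV-1 RT (10 nM) was added to start reactions containing 50 nM of a 40 nt DNA template annealed to a 5′ end-labeled 22 nt DNA primer. The mix held 200 μM dNTPs, 10 mM Tris-HCl pH 8.0, 80 mM NaCl and 6 mM MgCl2. Reactions ran 10 min at 37 °C and were stopped with formamide gel-loading buffer. Inhibitor was tested at 10 nM–1 mM in tenfold steps, with a no-inhibitor lane.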

[3] = test system: Human immunodeficiency virus type 1 reverse transcriptase (Human immunodeficiency virus 1), Q72547 [M184V,K65R,Y115F]; experiment: Inhibition of NRTI-resistant HIV1 recombinant reverse transcriptase p66/p51 M184V/K65R/Y115F mutant at 100 uM after 10 mins by gel-based radiolabeled primer extension assay; method in brief: as §1
[4] = target: Human immunodeficiency virus type 1 reverse transcriptase (Human immunodeficiency virus 1) (UniProt Q72547); experiment: Inhibition of wild type HIV1 recombinant reverse transcriptase p66/p51 heterodimer at 10 to 100 uM after 10 mins by gel-based radiolabeled primer extension assay; method in brief: as §1
[5] = target: Human immunodeficiency virus type 1 reverse transcriptase (Human immunodeficiency virus 1) (UniProt Q72547); experiment: Inhibition of NNRTI-resistant HIV1 recombinant reverse transcriptase p66/p51 heterodimer at 10 nM to 10 uM after 10 mins by gel-based radiolabeled primer extension assay
[6] = test system: Human immunodeficiency virus type 1 reverse transcriptase (Human immunodeficiency virus 1), Q72547 [M184V,K65R,Y115F]; experiment: Inhibition of NRTI-resistant HIV1 recombinant reverse transcriptase p66/p51 M184V/K65R/Y115F mutant at 10 nM after 10 mins by gel-based radiolabeled primer extension assay; method in brief: as §1
[7] = target: Human immunodeficiency virus type 1 reverse transcriptase (Human immunodeficiency virus 1) (UniProt Q72547); experiment: Inhibition of NNRTI-resistant HIV1 recombinant reverse transcriptase p66/p51 heterodimer at 100 uM after 10 mins by gel-based radiolabeled primer extension assay; method in brief: as §1
[8] = target: Human immunodeficiency virus type 1 reverse transcriptase (Human immunodeficiency virus 1) (UniProt Q72547); experiment: Inhibition of wild type HIV1 recombinant reverse transcriptase p66/p51 heterodimer at 10 nM after 10 mins by gel-based radiolabeled primer extension assay; method in brief: as §1
[9] = test system: Human immunodeficiency virus type 1 reverse transcriptase (Human immunodeficiency virus 1), Q72547 [M184V,K65R,Y115F]; experiment: Inhibition of NRTI-resistant HIV1 recombinant reverse transcriptase p66/p51 M184V/K65R/Y115F mutant at 10 uM after 10 mins by gel-based radiolabeled primer extension assay; method in brief: as §1

Row | SMILES | inhibition [1] | inhibition [2] | inhibition [3] | inhibition [4] | inhibition [5] | inhibition [6] | inhibition [7] | inhibition [8] | inhibition [9]
1 | Cc1cn([C@H]2C=C[C@@H](COP(=O)(OP(=O)(O)O)OP(=O)(O)O)O2)c(=O)[nH]c1=O | Active | Active | Active | Active |  |  |  |  | 
2 | Cc1cn([C@H]2C[C@H](F)[C@@H](COP(=O)(OP(=O)(O)O)OP(=O)(O)O)O2)c(=O)[nH]c1=O | Active | Active | Active | Active |  |  |  |  | 
3 | Cc1cn([C@H]2C[C@H](N=[N+]=[N-])[C@@H](COP(=O)(OP(=O)(O)O)OP(=O)(O)O)O2)c(=O)[nH]c1=O |  |  |  |  | inactive | Active | Active | Active | Active
4 | Nc1ncnc2c1ncn2[C@@H]1O[C@H](COP(=O)(OP(=O)(O)O)OP(=O)(O)O)[C@@H](O)[C@H]1O |  |  |  |  | inactive | Active | Active | Active | Active
